Source: PubChem BioAssay (Sanford-Burnham Center for Chemical Genomics)
FLuc stim CS = affects firefly luciferase, flagging false hits in luciferase stimulation screens; P08659; 200,000 tested, under 10 active; ATPlite luciferase biochemical, luminescence, 10 min; 0 = ATP-free wells, 1 = DMSO control; activation factor at 10 µM;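 active = luciferase activation factor, scaled between plate controls, of at least 2 with compound at 10 µM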
Target sequence (P08659 whole entry, looked up): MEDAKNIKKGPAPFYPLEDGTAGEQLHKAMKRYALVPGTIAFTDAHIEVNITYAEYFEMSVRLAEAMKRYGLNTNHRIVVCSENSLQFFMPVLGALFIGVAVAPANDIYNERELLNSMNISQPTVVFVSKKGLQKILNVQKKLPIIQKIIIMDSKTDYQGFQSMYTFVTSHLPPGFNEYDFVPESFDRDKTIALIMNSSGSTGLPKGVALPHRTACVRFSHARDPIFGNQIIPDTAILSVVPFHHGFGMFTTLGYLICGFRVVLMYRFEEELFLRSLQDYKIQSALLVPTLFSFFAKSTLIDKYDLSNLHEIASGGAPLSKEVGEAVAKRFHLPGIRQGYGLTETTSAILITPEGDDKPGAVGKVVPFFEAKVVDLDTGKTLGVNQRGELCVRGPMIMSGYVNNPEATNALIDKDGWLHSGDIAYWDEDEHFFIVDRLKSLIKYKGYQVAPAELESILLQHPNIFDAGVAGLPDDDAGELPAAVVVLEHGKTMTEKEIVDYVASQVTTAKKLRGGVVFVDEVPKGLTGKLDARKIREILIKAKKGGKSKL
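assay system = Luciferase/luciferin detection reagent, cell-free biochemical luciferase assay | also added = ATP substrate | times = 10 min post-reagent at room temperature | measured by = luminescence from luciferase reaction | measure = luciferase activation, seen as luminescence increase over controls | benchmarks = low control with PBS replacing ATP, high control enzyme plus ATP without compound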
C8 TRAIL sens = caspase-8 TRAIL sensitization; inhibition (viability loss, TRAIL sensitization), % at 10 µM; actives 1% (n = 360,000); NB7+C8 cells + TRAIL, ATPlite viability luminescence;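 active = compounds causing at least 50% loss of cell viability in the single-dose screen, relative to plate controls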
PPC-1+TRAIL kill = PPC-1 cancer cell killing with TRAIL present; PPC-1 cells + TRAIL, ATPLite viability luminescence; cell killing (% activity), % at 4 µM or 5 µM; actives 0.41% (n = 220,000);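 active = cell killing above 50% in the first pass at 4 µM, then a duplicate retest at 5 µM averaging 50% or more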;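 note: plate controls were cells with TRAIL plus DMSO for no effect and medium-only wells lacking cells for full effect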
FLuc inh counter = counter-screen for luciferase assay inhibitors: firefly luciferase inhibition; P08659; ATPLite firefly luciferase biochemical luminescence, 10 min; inhibition, % at 10 µM; actives 1.5% (n = 200,000); AID 1006;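 active = inhibition above about 50% when tested at 10 µM, limit read from the data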
* hit, by the source's call; / = not tested or not shown. Rows were chosen to be rich in hits. Some 1.5% of all compounds tested hit in one or more screens of this group.

SMILES	FLuc stim CS	C8 TRAIL sens	PPC-1+TRAIL kill	FLuc inh counter
CCc1ccc(NC2=CC(=O)C(=O)c3ccccc32)cc1	/	93.2*	/	/
O=C(O)CCC(=O)NNC(=O)CCC1CCCCC1	1	-2.3	0.2	-4.9
Cc1ccc(C2=NN(C(=O)CN3C(=O)c4ccccc4S3(=O)=O)C(c3ccco3)C2)cc1 (centres undefined)	1	2.3	9.5	-1.6
FC(F)(F)c1cc(Cl)c2nc(-c3ccccc3)cn2c1	0.6	51.2*	7.5	41.3
CC(=O)c1ccc(-c2nc3ccccc3n2C)o1	0.7	9.6	-6.4	25.4
CC(C)C(=O)Nc1ccccc1C(=O)OCC(=O)c1ccc2c(c1)OCCO2	0.4	5.3	2.9	61.9*
Cc1ccc(C(=O)c2cc3ccccc3o2)cc1	0.4	29.6	18.8	56.7*
COc1ccc(C2CC(c3c(O)cc(C)oc3=O)=NCCS2)c(OC)c1 (centres undefined)	0.6	77.7*	19.9	37.5
Cc1ccc2nc(SCc3nc4cc(Cl)ccc4c(=O)[nH]3)[nH]c2c1	1.1	16.8	4.1	-5.4
Cc1ccc(CN2CC(C(=O)Nc3ccncc3)CC2=O)cc1 (centres undefined)	/	-11.4	/	/
CCOC(=O)C1CCN(C(=O)C2c3ccccc3C(=O)N(C)C2c2ccc(OC)cc2)CC1 (centres undefined)	1.1	53.7*	27.2	-6.0
N=c1oc2cc(O)ccc2cc1C(=O)Nc1nc2ccccc2s1	0.3	-2.4	-8.7	74.8*
Cn1cc(CNC(=O)c2cc(-c3ccccc3)nc3ccc(Br)cc23)cn1	0.9	-5.6	21.2	7.6
CCOC(=O)c1cnc2c(-c3ccccc3)c(C)nn2c1N	0.9	3.9	8.0	14.4
COc1ccc2nc(NC(=O)c3ccoc3C)sc2c1	0.5	39.5	9.2	51.2*
O=C(COC(=O)c1ccco1)Nc1ccc2c(c1)OCCO2	0.3	2.3	30.3	68.6*
CC(=O)Oc1cccc(/C=c2\sc3nc(-c4ccco4)nn3c2=O)c1	0.1	-3.0	8.2	89.1*
CCN(CC)S(=O)(=O)c1ccc(C(=O)OCC(=O)Nc2ccc(-c3nc4ccc(C)cc4s3)cc2)cc1	0.7	74.9*	27.6	33.4
C/C(=N\Nc1ccc(Cl)c(C(=O)O)c1)c1ccccn1	/	-9.4	4.0	/
Cc1ccc(S[C@@H](CCN2CC[C@H](C)CCC2=O)c2ccccc2)cc1	/	-10.0	/	/
CNc1ccccc(-c2ccc3cc4c(cc3n2)OCO4)c1=O	0.5	16.0	-0.9	53.3*
CCc1ccc(-c2cc(C(=O)N/N=C/c3c[nH]c4ccccc34)[nH]n2)cc1	0.5	59.5*	30.9	46.3
CCOC(=O)/C(C#N)=C/c1cc(C)n(-c2ccccc2)c1C	0.2	49.7*	42.2	75.8*
CN=c1scc(-c2ccco2)n1/N=C/c1ccc(O)c(O)c1	0.1	38.4	28.7	87.7*
NS(=O)(=O)c1cc(C(=O)OCC(=O)c2ccc3c(c2)OCCO3)ccc1Cl	0.1	22.0	6.9	91.8*
SMILES	FLuc stim CS	C8 TRAIL sens	PPC-1+TRAIL kill	FLuc inh counter
NS(=O)(=O)c1cccc(NC(=O)c2cc(=O)c3ccccc3o2)c1	/	8.5	/	/
COc1cccc(-n2c(SCC(=O)N3CCc4ccccc43)nnc2-c2c[nH]c3ccccc23)c1	1	59.2*	5.6	-3.2
Cc1nc(-c2ccc(NC(=O)c3ccccc3C)cc2)cs1	0.4	39.4	29.2	61.5*
O=C(ONC1=NCCCCC1)c1c(F)cccc1F	1.1	41.4	17.3	-7.2
CCSc1nnc(NC(=O)CSc2nc3c(cc2C#N)CCCC3)s1	0.9	38.9	30.8	8.8
COc1cccc(/C=N/Nc2nc(Nc3ccccc3)nc(-n3nc(C)cc3C)n2)c1O	1	60.6*	-0.2	4.8
CCOC(=O)c1cnc(SCc2nc(N)nc(Nc3ccc(F)cc3)n2)nc1N	1	12.9	-27.7	-0.6
CCN(CC)S(=O)(=O)c1cc(C(=O)OCC(=O)Nc2ccc(-c3nc4ccc(C)cc4s3)cc2)ccc1F	0.8	74.2*	28.5	19.2
Cc1ccccc1-c1nnc(SCC(=O)Nc2cccnc2Cl)o1	/	63.5*	/	/
C#Cc1ccc(NC(=O)C2(C)CCN2C(=O)C2(c3ccccc3)CCCC2)cc1 (centres undefined)	/	85.8*	/	/
CCCCC(CC)CNC(=O)/C=C/c1ccc(F)cc1 (centres undefined)	1.1	/	22.9	-7.0
CC(C)Oc1cccc(-c2cc(C(=O)NC(=S)N(C)c3ccccc3C(=O)O)c3ccccc3n2)c1	0.4	33.1	27.5	64.0*
CC(=O)c1ccc(N2CCN(c3ccc4cc(S(=O)(=O)N5CCC(C)CC5)ccc4n3)CC2)cc1	/	60.1*	/	/
O=[N+]([O-])c1cccc(-c2nnc(-c3ccc4c(c3)OCO4)o2)c1	0.8	18.1	14.7	21.4
Cc1ccc2nsnc2c1NC(=O)CCl	1	-0.4	-4.1	-4.6
COc1ccc(-c2nnc(SCC(=O)c3[nH]c(C)c(C(C)=O)c3C)o2)cc1	1	48.4*	10.1	-3.9
CCOCCCNC(=S)N(Cc1ccccc1)Cc1nc2ccccc2c(=O)[nH]1	1	27.8	25.7	-1.9
O=C(Nc1nc2ccccc2[nH]1)c1ccc(Cl)cc1	/	87.0*	/	/
COCCCNC(=O)c1ccc2c(=O)n(Cc3ccc(Cl)cc3)c(=S)[nH]c2c1	/	20.0	/	/
COc1cc(NC(=O)c2ccco2)ccc1NC(=O)c1ccccc1Cl	1	0.9	1.5	-2.8
OCCN(Cc1ccccc1)Cc1cccc(Cl)c1Cl	1	8.1	25.0	2.1
Cc1csc(N=Nc2ccc(N(C)C)cc2)[n+]1[O-]	/	80.9*	/	/
c1ccc(CNc2nc(-c3ccccn3)nc3ccccc23)cc1	/	8.4	/	/
CCNC(=O)C(Cc1ccccc1)NC(=O)OCc1ccccc1 (centres undefined)	1	-18.1	/	2.5
CCn1nc([N+](=O)[O-])c(C(C#N)c2nc3ccccc3n2C)c(Cl)c1=O (centres undefined)	1.1	10.3	8.7	-5.1
SMILES	FLuc stim CS	C8 TRAIL sens	PPC-1+TRAIL kill	FLuc inh counter
O=C(Nc1cccc(Cl)c1)N1N=CCC1c1ccccc1 (centres undefined)	/	5.4	0.2	/
Cc1nnc(N/N=C/c2c(O)n(-c3cccc(C(F)(F)F)c3)c(=O)c3ccccc23)[nH]c1=O	/	/	8.7	/
Nc1nc(-c2ccc(NC(=O)c3ccco3)cc2)cs1	/	73.5*	/	/
CS(=O)(=O)c1ncc(Cl)c(C(=O)Nc2ccc(N3CCOCC3)cc2)n1	0.9	72.7*	8.2	8.9
COC(=O)/C(=C\Nc1ccc(Cl)cc1Cl)NC(=O)c1ccccc1	1	-24.6	1.5	0.2
CC(=O)N1c2ccc(S(=O)(=O)N3CCC(C(=O)N4CCCCC4)CC3)cc2CC1C (centres undefined)	/	-1.4	/	/
CC(C)CC(=O)Nc1ccc([N+](=O)[O-])cc1Cl	1.1	-9.3	15.3	-6.1
Nc1ccc(C(=O)Nc2nc3ccccc3s2)cc1	0.3	50.2*	58.6*	73.9*
Brc1ccc(-c2ccc(/C=N/Nc3nc4ccccc4[nH]3)o2)cc1	0.2	52.4*	12.2	81.2*
C#CCSc1nnc(CSc2nc3ccccc3s2)n1-c1ccccc1	1	85.8*	13.6	0.8
O=C(Nc1nc2ccc(S(=O)(=O)N3CCCC3)cc2s1)c1cccs1	1	3.9	4.0	-2.7
O=C(Nc1ccccn1)c1ccc(-c2ccccc2)cc1	/	82.1*	/	/
COc1ccc(-n2cnc3cc(NS(=O)(=O)c4ccc(C)cc4)ccc32)cc1	1.1	-7.6	-16.1	-8.6
O=C(Nc1ccc2ccccc2c1)c1ccc(Cl)cc1	/	57.5*	/	/
